Measured values: ChEMBL document CHEMBL1125523, “Novel indolodioxanes with antihypertensive effects: potent ligands for the 5-HT1A receptor” (J Med Chem, 1992)
pKi: −log10 of the molar value.

Columns and labels:
[1] = target: T1, 5-hydroxytryptamine receptor 1A (Homo sapiens, UniProt P08908); assay: Displacement of [3H]8-OH-DPAT from 5-hydroxytryptamine 1A receptor expressed in CHO cell membranes
T1 sequence (P08908 whole entry): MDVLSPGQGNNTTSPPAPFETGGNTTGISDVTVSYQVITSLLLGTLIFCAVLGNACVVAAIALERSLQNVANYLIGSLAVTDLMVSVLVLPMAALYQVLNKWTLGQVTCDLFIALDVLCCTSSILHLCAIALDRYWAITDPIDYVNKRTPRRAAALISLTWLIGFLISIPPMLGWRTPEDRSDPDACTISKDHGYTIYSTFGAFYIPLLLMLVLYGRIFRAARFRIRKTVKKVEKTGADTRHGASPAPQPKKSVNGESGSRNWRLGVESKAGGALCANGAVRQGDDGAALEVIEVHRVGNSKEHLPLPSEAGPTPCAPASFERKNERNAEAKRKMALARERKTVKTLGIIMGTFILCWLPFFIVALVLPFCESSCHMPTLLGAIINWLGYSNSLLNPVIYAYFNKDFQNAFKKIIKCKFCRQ
Procedure, shortened: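 [3H]8-OH-DPAT (164.5 Ci/mmol, 1 nM) competition on CHO membranes expressing a cloned mammalian 5-HT1A receptor. Ten drug concentrations in duplicate. IC50 from a nonlinear single-site fit, converted to Ki with Cheng–Prusoff. Ki in nM ± SEM.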

[2] = target: Serotonin 2 (5-HT2) receptor (Homo sapiens, UniProt P41595+P28223+P28335); assay: Binding affinity towards 5-hydroxytryptamine 2 receptor expressed in CHO cell membranes using [3H]ketanserin (60 Ci/mmol, 1 nM)
Procedure, shortened: (§1)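 Competition binding on membranes from CHO cells expressing a cloned mammalian 5-HT2 receptor, with [3H]ketanserin (60 Ci/mmol, 1 nM). Ten drug concentrations run in duplicate. IC50 from a nonlinear single-site fit, converted to Ki by Cheng–Prusoff. Ki reported in nM ± SEM.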

[3] = target: T2, Adrenergic receptor alpha-1 (Rattus norvegicus, UniProt P15823+P23944+P43140); assay: Binding affinity towards Alpha-1 adrenergic receptor from rat whole brain using [3H]prazosin (18.1 Ci/mmol,0.9nanoM)as radioligand
T2 sequence (P15823 whole entry): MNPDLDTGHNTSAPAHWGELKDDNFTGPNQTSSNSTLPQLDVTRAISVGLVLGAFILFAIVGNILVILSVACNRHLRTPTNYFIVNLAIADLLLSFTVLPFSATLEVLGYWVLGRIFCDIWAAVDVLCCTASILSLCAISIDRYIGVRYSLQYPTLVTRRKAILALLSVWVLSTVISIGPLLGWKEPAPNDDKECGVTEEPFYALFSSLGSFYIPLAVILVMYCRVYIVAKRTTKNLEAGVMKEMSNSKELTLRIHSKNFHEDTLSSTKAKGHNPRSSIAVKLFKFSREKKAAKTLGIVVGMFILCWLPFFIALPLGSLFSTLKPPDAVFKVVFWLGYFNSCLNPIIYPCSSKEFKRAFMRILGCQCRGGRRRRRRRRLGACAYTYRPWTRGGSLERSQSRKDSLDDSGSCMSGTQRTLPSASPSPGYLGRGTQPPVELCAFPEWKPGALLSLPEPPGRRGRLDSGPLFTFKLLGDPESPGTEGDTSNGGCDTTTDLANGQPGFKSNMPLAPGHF
T2 sequence (P23944 whole entry): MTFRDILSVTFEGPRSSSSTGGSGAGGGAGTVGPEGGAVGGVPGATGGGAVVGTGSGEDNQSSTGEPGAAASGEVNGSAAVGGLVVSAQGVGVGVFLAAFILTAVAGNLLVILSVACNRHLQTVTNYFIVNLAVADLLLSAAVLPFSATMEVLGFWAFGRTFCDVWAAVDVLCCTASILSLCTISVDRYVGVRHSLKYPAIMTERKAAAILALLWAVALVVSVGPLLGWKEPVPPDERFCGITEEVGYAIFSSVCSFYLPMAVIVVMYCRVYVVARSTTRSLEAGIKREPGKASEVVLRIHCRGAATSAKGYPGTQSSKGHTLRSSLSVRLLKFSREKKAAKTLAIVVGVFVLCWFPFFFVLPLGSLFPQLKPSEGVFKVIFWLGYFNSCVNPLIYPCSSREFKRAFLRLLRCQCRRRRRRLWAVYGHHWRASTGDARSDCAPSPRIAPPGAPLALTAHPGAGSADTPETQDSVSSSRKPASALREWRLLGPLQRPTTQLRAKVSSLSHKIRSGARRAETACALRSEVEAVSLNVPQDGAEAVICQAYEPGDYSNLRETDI
T2 sequence (P43140 whole entry): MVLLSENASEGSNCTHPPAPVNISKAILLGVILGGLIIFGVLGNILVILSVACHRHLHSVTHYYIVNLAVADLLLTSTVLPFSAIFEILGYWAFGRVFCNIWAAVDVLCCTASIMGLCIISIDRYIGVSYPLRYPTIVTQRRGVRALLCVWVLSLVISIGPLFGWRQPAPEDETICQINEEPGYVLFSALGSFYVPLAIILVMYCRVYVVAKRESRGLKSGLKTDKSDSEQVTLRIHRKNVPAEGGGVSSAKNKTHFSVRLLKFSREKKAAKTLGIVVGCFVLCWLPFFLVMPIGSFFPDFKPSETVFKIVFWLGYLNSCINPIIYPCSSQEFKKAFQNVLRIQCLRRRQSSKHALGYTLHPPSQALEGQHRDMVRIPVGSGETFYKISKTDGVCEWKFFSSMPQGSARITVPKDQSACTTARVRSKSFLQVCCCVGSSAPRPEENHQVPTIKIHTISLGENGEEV
Procedure, shortened: (§2)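 Rat whole-brain membranes displaced by test drug from [3H]prazosin (18.1 Ci/mmol, 0.9 nM). Ten concentrations in duplicate. IC50 by nonlinear single-site fit, then Ki via Cheng–Prusoff. Ki given in nM ± SEM.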

D(2) dopamine receptor [4] = target: T3, D(2) dopamine receptor (Homo sapiens, UniProt P14416); assay: Binding affinity towards Dopamine receptor D2 from mammalian clones expressed in CHO cell membranes using 2 (86.1 Ci/mmol,1.7nanoM)as radioligand
T3 sequence (P14416 whole entry): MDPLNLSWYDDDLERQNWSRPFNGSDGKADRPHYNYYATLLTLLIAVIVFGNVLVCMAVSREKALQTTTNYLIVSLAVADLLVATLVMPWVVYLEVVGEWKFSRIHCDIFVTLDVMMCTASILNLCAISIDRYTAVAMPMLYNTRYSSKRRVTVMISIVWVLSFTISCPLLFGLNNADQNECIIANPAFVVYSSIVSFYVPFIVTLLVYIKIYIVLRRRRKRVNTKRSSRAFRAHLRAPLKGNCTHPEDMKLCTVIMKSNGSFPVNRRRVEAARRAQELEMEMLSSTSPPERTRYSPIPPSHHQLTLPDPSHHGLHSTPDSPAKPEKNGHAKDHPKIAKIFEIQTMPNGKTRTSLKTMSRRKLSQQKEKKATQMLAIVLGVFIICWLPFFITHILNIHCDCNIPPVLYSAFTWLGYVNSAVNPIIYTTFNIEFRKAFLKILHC
Procedure, shortened: (§3)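 Cloned mammalian D2 receptor in CHO cell membranes, radioligand [3H]U-86170 (86.1 Ci/mmol, 1.7 nM). Competition over ten drug concentrations in duplicate. IC50 from a single-site nonlinear fit, with Ki by Cheng–Prusoff. Values in nM ± SEM.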

Mus musculus [5] = assay: Result of hypothermia assay carried in Charles river CF-1 male mice at a dose of 0.01 mg/kg (s.c. administration); assay type: functional
Procedure, shortened: (§4)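 Male CF-1 mice (18–22 g), four per dose, individually caged. Rectal temperature (°F) taken before and 20 min after a 0.1 mL sc injection. A fall of 2 °F or more counted as a positive hypothermic response. Doses started at 30 mg/kg and were lowered by half-log steps.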

Mus musculus [6] = assay: Result of hypothermia assay carried in Charles river CF-1 male mice at a dose of 17.3 mg/kg (s.c. administration); assay type: functional; procedure, shortened: as §4
D(2) dopamine receptor [7] = target: T3, D(2) dopamine receptor; assay: Compound was evaluated for the binding affinity towards Dopamine receptor D2 from mammalian clones expressed in CHO cell membranes using 2 (86.1 Ci/mmol,1.7nanoM)as radioligand; procedure, shortened: as §3
Mus musculus [8] = assay: Result of hypothermia assay carried in Charles river CF-1 male mice at a dose of 1.3 mg/kg (s.c. administration); assay type: functional
Procedure, shortened: (§5)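 CF-1 male mice (18–22 g), four per dose, caged individually. Rectal temperature (°F) taken before dosing and 20 min after. A drop of 2 °F or more counted as positive. Doses started at 30 mg/kg and fell by half-log steps until 0/4 mice responded. Route: sc, 0.1 mL; po, 0.2 mL by oral syringe. ED50 by Spearman-Kärber.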

Mus musculus [9] = assay: Result of hypothermia assay carried in Charles river CF-1 male mice at a dose of 1.7 mg/kg (oral administration); assay type: functional; procedure, shortened: as §5
[10] = Compound was evaluated for the binding affinity towards 5-hydroxytryptamine 2 receptor from mammalian clones expressed in CHO cell membranes using [3H]-ketanserin as radioligand; procedure, shortened: as §1
[11] = target: T2, Adrenergic receptor alpha-1; assay: Compound was evaluated for the binding affinity towards Alpha-1 adrenergic receptor from rat whole brain using [3H]prazosin as radioligand; procedure, shortened: as §2
D(2) dopamine receptor [12] = target: T3, D(2) dopamine receptor; assay: Compound was evaluated for the binding affinity towards Dopamine receptor D2 from mammalian clones expressed in CHO cell membranes using [3H]U-86170 as radioligand; procedure, shortened: as §3
Mus musculus [13] = assay: Result of hypothermia assay carried in Charles river CF-1 male mice at a dose of 30 mg/kg (s.c. administration); assay type: functional; procedure, shortened: as §4

Compound	pKi [1]	Ki [2]	Ki [3]	pKi (D(2) dopamine receptor [4])	other results
COC(=O)c1cc2c3c(ccc2[nH]1)OCC(CN1CCC(Nc2ccccc2)(C(N)=O)CC1)O3 (stereo unspecified)	7.66	171 nM	19.8 nM	< 6.41	
N#Cc1cc2c3c(ccc2[nH]1)OCC(CN1CCC2(CC1)C(=O)NCN2c1ccccc1)O3 (stereo unspecified)	9.30	281 nM	6 nM	8.82	Temperature decrease (Mus musculus [5]): 13 degrees F
CCCCOC(=O)c1cc2c3c(ccc2[nH]1)OCC(CN1CCC2(CC1)C(=O)NCN2c1ccccc1)O3 (stereo unspecified)	8.52	92.6 nM	39.6 nM	8.24	
O=C(NCCCc1ccccc1)c1cc2c3c(ccc2[nH]1)OCC(CNCCCc1ccccc1)O3 (stereo unspecified)	8.80	27.6 nM	11.4 nM	7.39	
O=C(O)c1cc2c3c(ccc2[nH]1)OCC(CN1CCC2(CC1)C(=O)NCN2c1ccccc1)O3 (stereo unspecified)	7.75	> 1722 nM	> 862 nM	7.24	Temperature decrease (Mus musculus [6]): 3.6 degrees F
O=C1NCN(c2ccccc2)C12CCN(CC1COc3ccc4[nH]ccc4c3O1)CC2 (stereo unspecified)	9.40				pKi (D(2) dopamine receptor [7]): 9.70
O=C(OCc1ccccc1)c1cc2c3c(ccc2[nH]1)OCC(CN1CCC2(CC1)C(=O)NCN2c1ccccc1)O3 (stereo unspecified)	9.00	143 nM	30.4 nM	8.24	Temperature decrease (Mus musculus [6]): 5.6 degrees F
COC(=O)c1cc2c3c(ccc2[nH]1)OCC(CNCCCc1ccccc1)O3 (stereo unspecified)	9.70	38.7 nM	0.6 nM	7.80	Temperature decrease (Mus musculus [8]): 13.6 degrees F; Temperature decrease (Mus musculus [9]): 8.8 degrees F
CCOC(=O)C1CCN(CC2COc3ccc4[nH]c(C(=O)OC)cc4c3O2)CC1 (stereo unspecified)	8.92	170 nM	12.3 nM	6.59	
COC(=O)c1cc2c3c(ccc2[nH]1)OCC(CN1CCC2(CC1)C(=O)NCN2c1ccccc1)O3 (stereo unspecified)	9.05				pKi [10]: 6.19; Ki [11]: 11.4 nM; pKi (D(2) dopamine receptor [12]): 8.51; Temperature decrease (Mus musculus [13]): 3.2 degrees F
NC(=O)c1cc2c3c(ccc2[nH]1)OCC(CN1CCC2(CC1)C(=O)NCN2c1ccccc1)O3 (stereo unspecified)	9.52	> 1722 nM	29.4 nM	8.74	
O=C1NCN(c2ccccc2)C12CCN(CC1COc3ccc4[nH]c(CO)cc4c3O1)CC2 (stereo unspecified)	9.22	> 1722 nM	8.8 nM	8.70	
COC(=O)c1cc2c3c(ccc2[nH]1)OCC(CN1CCC(n2c(O)nc4ccccc42)CC1)O3 (stereo unspecified)	9.22	31.6 nM	1.8 nM	8.17	
